Experimental data published in ChEMBL document CHEMBL4819032, “Structure-based design of highly selective 2,4,5-trisubstituted pyrimidine CDK9 inhibitors as anti-cancer agents” (Eur J Med Chem, 2021).
pKi: −log10 of the molar value. Activity calls are given as the source filed them. No cut-off for these calls is given here.

Key:
CDK9/cyclin T1 = CDK9/cyclin T1 (Homo sapiens, UniProt P50750); test: Inhibition of recombinant human full length CDK9/Cyclin T1 using KTFCGTPEYLAPEVRREPRILSEEEQEMFRDFDYIADWC as substrate incubated for 40 mins in presence of [gamma-33P]-ATP by scintillation counting method; format: protein-complex assay
How it was run: (§1)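 Radiometric kinase assay with ATP at each kinase's Km(app). IC50 values come from 10-point dose-response curves, and apparent Ki is calculated from IC50 and the kinase's Km(ATP).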

[1] = biological target: Vascular endothelial growth factor receptor 2 (Homo sapiens) (UniProt P35968); test: Inhibition of recombinant human KDR 790 to end residues ) using myelin basic protein as substrate incubated for 40 mins by scintillation counting method
How it was run: (§2)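 The 60-kinase diversity panel was run as a radiometric assay with ATP at each kinase's Km(app). Compound was tested at one fixed concentration across all kinases.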

CDK2/Cyclin A2 = CDK2/Cyclin A2 (Homo sapiens, UniProt P24941); test: Inhibition of recombinant human full length CDK2/Cyclin A using histone H1 as substrate incubated for 40 mins in presence of [gamma-33P]-ATP by scintillation counting method; format: protein-complex assay
HCT-116 [2] = test: Growth inhibition of human HCT-116 cells after 48 hrs by MTT assay; format: functional
MCF7 = test: Growth inhibition of human MCF7 cells after 48 hrs by MTT assay; format: functional
[3] = biological target: Cyclin-dependent kinase 1/cyclin B1 (Homo sapiens, UniProt P06493); test: Inhibition of recombinant human full length CDK1/Cyclin B using histone H1 as substrate incubated for 40 mins in presence of [gamma-33P]-ATP by scintillation counting method; format: protein-complex assay; how it was run: as §1
[4] = biological target: Cyclin-dependent kinase 7/ cyclin H (Homo sapiens, UniProt P50613); test: Inhibition of recombinant human full length CDK7/Cyclin H using peptide as substrate incubated for 40 mins in presence of [gamma-33P]-ATP by scintillation counting method; format: protein-complex assay; how it was run: as §1
[5] = test system: Aurora kinase A (Homo sapiens), O14965 [UNDEFINED MUTATION]; test: Inhibition of recombinant human full length Aurora-A I31F mutant using LRRASLG as substrate incubated for 40 mins by scintillation counting method; how it was run: as §2
[6] = biological target: Mitogen-activated protein kinase kinase kinase 9 (Homo sapiens) (UniProt P80192); test: Inhibition of recombinant human full length MLK1 (134 to 414 residues)using casein as substrate incubated for 40 mins by scintillation counting method; how it was run: as §2
MDA-MB-468 = test: Growth inhibition of human MDA-MB-468 cells after 48 hrs by MTT assay; format: functional
A549 = test: Growth inhibition of human A549 cells after 48 hrs by MTT assay; format: functional
HeLa = test: Growth inhibition of human HeLa cells after 48 hrs by MTT assay; format: functional
MIA PaCa-2 = test: Growth inhibition of human MIA PaCa-2 cells after 48 hrs by MTT assay; format: functional
A2780 [7] = test: Induction of apoptosis in human A2780 cells assessed as viable cells at 0.5 uM after 24 hrs by Annexin V-FITC/PI staining based flow cytometric analysis (reference value: 92%); format: functional; settings: read-out: Activity
How it was run: (§3)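 A2780 cells cultured 24 h in medium alone or with varying inhibitor concentrations, then stained with FITC-annexin V/PI per kit protocol and analysed by flow cytometry. Run in triplicate and repeated at least twice; significance by one-way ANOVA, p < 0.01.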

A2780 [8] = test: Induction of apoptosis in human A2780 cells assessed as early apoptotic cells at 0.5 uM after 24 hrs by Annexin V-FITC/PI staining based flow cytometric analysis (reference value: 1.6%); format: functional; how it was run: as §3
A2780 [9] = test: Induction of apoptosis in human A2780 cells assessed as late apoptotic cells at 0.5 uM after 24 hrs by Annexin V-FITC/PI staining based flow cytometric analysis (reference value: 2.8%); format: functional; how it was run: as §3
A2780 [10] = test: Induction of apoptosis in human A2780 cells assessed as viable cells at 1 uM after 24 hrs by Annexin V-FITC/PI staining based flow cytometric analysis (reference value: 92%); format: functional; settings: read-out: Activity; how it was run: as §3
A2780 [11] = test: Induction of apoptosis in human A2780 cells assessed as early apoptotic cells at 1 uM after 24 hrs by Annexin V-FITC/PI staining based flow cytometric analysis (reference value: 1.6%); format: functional; how it was run: as §3
A2780 [12] = test: Induction of apoptosis in human A2780 cells assessed as early apoptotic cells at 2 uM after 24 hrs by Annexin V-FITC/PI staining based flow cytometric analysis (reference value: 1.6%); format: functional; how it was run: as §3
A2780 [13] = test: Induction of apoptosis in human A2780 cells assessed as viable cells at 5 uM after 24 hrs by Annexin V-FITC/PI staining based flow cytometric analysis (reference value: 92%); format: functional; settings: read-out: Activity; how it was run: as §3
A2780 [14] = test: Induction of apoptosis in human A2780 cells assessed as early apoptotic cells at 5 uM after 24 hrs by Annexin V-FITC/PI staining based flow cytometric analysis (reference value: 1.6%); format: functional; how it was run: as §3
A2780 [15] = test: Induction of apoptosis in human A2780 cells assessed as late apoptotic cells at 5 uM after 24 hrs by Annexin V-FITC/PI staining based flow cytometric analysis (reference value: 2.8%); format: functional; how it was run: as §3
A2780 [16] = test: Induction of cell cycle arrest in human A2780 cells assessed as accumulation at pre-G1 phase at 2 uM after 24 hrs by propidium iodide staining based flow cytometric analysis (reference value: 1.2%); format: functional
A2780 [17] = test: Induction of cell cycle arrest in human A2780 cells assessed as accumulation at S phase at 2 uM after 24 hrs by propidium iodide staining based flow cytometric analysis (reference value: 20%); format: functional
How it was run: (§4)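 4 × 10⁵ A2780 cells cultured 24 h in medium alone or with varying inhibitor concentrations, harvested into hypotonic fluorochrome solution (0.1% sodium citrate, 0.1% Triton X-100, propidium iodide, 100 ug/ml RNase A), and DNA content analysed by flow cytometry. Representative of three independent experiments.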

A2780 [18] = test: Induction of cell cycle arrest in human A2780 cells assessed as accumulation at G1/G0 phase at 5 uM after 24 hrs by propidium iodide staining based flow cytometric analysis (reference value: 56.7%); format: functional; how it was run: as §4
A2780 [19] = test: Induction of cell cycle arrest in human A2780 cells assessed as accumulation at S phase at 5 uM after 24 hrs by propidium iodide staining based flow cytometric analysis (reference value: 20%); format: functional; how it was run: as §4
A2780 [20] = test: Induction of cell cycle arrest in human A2780 cells assessed as accumulation at G2/M phase at 5 uM after 24 hrs by propidium iodide staining based flow cytometric analysis (reference value: 21.6%); format: functional; how it was run: as §4
A2780 [21] = test: Induction of cell cycle arrest in human A2780 cells assessed as accumulation at pre-G1 phase after 24 hrs by propidium iodide staining based flow cytometric analysis; format: functional; settings: dose 0.5-5 µM; how it was run: as §4
[22] = biological target: Cyclin-dependent kinase 9 (Homo sapiens) (UniProt P50750); test: Inhibition of CDK9 in human A2780 cells assessed as reduction in RNAP2 phosphorylation at ser5 residues after 24 hrs by Western blot analysis; format: cell-based; settings: dose 0.5-5 µM
A2780 [23] = test: Induction of apoptosis in human A2780 cells assessed as increase in p53 protein expression at 0.5 to 5 uM after 24 hrs by Western blot analysis; format: functional, cell-based; settings: dose 0.5-5 µM
How it was run: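 A2780 cells treated for 24 h over a concentration series, then lysates analysed by Western blotting.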

HCT-116 [24] = test: Induction of apoptosis in human HCT-116 cells assessed as reduction in Mcl-1 protein expression after 24 hrs by Western blot analysis; format: functional, cell-based; settings: dose 0.5-5 µM

Chain of Cyclin-dependent kinase 1/cyclin B1 (P06493 whole entry): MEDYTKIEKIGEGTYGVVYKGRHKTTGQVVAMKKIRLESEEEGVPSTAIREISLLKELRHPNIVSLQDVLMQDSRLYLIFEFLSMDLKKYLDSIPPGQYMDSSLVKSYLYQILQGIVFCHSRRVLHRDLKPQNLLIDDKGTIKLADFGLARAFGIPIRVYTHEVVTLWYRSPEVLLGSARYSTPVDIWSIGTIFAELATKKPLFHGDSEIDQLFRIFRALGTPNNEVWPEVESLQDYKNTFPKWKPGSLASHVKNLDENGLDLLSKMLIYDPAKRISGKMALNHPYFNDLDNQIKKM
Chain of Cyclin-dependent kinase 1/cyclin B1 (P14635 whole entry, further chain): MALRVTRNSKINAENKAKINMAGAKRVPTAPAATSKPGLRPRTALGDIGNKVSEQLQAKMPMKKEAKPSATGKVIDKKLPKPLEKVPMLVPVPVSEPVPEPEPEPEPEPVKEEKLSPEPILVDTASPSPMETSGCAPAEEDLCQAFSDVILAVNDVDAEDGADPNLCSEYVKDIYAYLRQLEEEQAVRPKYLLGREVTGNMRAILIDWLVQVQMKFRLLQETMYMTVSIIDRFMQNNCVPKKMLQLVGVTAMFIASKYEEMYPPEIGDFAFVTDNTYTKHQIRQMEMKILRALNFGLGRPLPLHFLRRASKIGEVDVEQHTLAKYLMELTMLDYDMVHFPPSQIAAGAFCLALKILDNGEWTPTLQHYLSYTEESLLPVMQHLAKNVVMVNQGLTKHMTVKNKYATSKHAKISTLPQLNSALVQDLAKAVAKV
Chain of Mitogen-activated protein kinase kinase kinase 9 (Homo sapiens) (P80192 whole entry, looked up, the tested form may be a part): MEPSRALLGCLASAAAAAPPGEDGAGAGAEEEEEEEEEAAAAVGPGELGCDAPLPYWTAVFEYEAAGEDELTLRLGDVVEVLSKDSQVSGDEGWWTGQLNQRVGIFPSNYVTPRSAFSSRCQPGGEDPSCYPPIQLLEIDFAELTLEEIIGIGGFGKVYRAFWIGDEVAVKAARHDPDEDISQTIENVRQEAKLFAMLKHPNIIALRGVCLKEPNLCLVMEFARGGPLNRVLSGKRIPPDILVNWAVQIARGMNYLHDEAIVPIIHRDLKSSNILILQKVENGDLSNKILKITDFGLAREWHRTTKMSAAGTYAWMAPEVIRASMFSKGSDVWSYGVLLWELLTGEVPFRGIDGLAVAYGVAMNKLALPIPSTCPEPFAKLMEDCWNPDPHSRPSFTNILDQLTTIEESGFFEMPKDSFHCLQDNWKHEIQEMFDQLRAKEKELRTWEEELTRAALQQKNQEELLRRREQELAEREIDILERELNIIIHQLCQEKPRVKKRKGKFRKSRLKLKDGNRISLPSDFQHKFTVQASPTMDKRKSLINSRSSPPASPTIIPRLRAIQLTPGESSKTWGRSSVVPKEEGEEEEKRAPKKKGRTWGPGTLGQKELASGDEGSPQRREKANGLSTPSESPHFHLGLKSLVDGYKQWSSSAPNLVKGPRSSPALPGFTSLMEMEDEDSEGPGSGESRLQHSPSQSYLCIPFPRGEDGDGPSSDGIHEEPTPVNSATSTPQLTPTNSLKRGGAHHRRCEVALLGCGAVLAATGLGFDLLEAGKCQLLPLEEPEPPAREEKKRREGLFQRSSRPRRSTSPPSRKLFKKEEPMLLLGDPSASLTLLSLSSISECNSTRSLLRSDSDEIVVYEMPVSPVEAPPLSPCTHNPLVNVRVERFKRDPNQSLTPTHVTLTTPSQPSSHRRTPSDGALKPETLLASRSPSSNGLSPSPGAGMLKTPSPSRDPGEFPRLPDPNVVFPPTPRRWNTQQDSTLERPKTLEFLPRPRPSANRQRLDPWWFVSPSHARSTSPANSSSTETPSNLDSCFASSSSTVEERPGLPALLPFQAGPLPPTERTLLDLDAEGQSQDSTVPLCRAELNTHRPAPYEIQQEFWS
Chain of Cyclin-dependent kinase 7/ cyclin H (P51946 whole entry): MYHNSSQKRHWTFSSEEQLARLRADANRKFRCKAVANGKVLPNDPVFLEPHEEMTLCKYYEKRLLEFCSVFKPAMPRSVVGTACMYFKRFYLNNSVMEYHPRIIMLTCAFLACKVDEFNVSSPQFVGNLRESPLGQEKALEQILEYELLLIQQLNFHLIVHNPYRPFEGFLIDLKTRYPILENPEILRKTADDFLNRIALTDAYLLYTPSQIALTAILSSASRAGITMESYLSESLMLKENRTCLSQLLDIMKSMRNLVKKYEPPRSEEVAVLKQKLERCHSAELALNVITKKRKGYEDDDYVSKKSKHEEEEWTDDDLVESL
Chain of Cyclin-dependent kinase 7/ cyclin H (P50613 whole entry): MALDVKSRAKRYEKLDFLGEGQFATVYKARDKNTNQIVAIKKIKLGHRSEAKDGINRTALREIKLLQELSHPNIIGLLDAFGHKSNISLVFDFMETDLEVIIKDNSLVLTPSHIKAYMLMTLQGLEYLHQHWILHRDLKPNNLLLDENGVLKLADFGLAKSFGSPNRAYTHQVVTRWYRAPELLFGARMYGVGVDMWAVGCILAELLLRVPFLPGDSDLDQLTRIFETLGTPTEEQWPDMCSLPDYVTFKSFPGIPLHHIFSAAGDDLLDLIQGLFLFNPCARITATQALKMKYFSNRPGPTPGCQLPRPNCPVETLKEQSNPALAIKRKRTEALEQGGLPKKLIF
Chain of CDK9/cyclin T1 (O60563 whole entry): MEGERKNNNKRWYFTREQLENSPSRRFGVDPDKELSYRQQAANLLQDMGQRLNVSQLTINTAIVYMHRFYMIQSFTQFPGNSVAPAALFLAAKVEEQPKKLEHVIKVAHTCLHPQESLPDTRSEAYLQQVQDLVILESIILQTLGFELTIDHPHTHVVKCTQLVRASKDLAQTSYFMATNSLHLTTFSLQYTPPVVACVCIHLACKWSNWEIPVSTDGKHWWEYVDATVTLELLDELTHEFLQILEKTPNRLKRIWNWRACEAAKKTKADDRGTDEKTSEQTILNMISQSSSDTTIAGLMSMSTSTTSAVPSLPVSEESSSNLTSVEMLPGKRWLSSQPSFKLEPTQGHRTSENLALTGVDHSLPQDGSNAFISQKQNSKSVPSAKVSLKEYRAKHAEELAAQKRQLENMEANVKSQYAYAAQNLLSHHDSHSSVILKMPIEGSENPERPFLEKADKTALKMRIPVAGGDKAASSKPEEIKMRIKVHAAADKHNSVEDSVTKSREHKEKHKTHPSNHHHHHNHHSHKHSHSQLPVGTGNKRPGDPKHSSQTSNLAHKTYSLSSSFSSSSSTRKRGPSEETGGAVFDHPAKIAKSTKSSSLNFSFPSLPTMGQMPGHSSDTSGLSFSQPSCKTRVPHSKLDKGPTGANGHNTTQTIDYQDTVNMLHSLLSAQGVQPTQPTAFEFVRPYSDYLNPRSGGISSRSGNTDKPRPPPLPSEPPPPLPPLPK
Chain of CDK9/cyclin T1 (P50750 whole entry): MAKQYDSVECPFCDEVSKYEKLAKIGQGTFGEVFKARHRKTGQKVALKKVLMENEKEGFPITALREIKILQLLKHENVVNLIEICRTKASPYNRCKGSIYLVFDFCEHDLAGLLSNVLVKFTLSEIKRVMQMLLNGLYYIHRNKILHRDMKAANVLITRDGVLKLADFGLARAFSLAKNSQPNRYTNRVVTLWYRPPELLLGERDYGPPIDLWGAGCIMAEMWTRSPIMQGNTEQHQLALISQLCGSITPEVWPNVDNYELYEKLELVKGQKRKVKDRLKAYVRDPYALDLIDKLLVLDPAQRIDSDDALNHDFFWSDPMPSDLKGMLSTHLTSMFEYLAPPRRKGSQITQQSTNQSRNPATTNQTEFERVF
Chain of Vascular endothelial growth factor receptor 2 (Homo sapiens) (P35968 whole entry): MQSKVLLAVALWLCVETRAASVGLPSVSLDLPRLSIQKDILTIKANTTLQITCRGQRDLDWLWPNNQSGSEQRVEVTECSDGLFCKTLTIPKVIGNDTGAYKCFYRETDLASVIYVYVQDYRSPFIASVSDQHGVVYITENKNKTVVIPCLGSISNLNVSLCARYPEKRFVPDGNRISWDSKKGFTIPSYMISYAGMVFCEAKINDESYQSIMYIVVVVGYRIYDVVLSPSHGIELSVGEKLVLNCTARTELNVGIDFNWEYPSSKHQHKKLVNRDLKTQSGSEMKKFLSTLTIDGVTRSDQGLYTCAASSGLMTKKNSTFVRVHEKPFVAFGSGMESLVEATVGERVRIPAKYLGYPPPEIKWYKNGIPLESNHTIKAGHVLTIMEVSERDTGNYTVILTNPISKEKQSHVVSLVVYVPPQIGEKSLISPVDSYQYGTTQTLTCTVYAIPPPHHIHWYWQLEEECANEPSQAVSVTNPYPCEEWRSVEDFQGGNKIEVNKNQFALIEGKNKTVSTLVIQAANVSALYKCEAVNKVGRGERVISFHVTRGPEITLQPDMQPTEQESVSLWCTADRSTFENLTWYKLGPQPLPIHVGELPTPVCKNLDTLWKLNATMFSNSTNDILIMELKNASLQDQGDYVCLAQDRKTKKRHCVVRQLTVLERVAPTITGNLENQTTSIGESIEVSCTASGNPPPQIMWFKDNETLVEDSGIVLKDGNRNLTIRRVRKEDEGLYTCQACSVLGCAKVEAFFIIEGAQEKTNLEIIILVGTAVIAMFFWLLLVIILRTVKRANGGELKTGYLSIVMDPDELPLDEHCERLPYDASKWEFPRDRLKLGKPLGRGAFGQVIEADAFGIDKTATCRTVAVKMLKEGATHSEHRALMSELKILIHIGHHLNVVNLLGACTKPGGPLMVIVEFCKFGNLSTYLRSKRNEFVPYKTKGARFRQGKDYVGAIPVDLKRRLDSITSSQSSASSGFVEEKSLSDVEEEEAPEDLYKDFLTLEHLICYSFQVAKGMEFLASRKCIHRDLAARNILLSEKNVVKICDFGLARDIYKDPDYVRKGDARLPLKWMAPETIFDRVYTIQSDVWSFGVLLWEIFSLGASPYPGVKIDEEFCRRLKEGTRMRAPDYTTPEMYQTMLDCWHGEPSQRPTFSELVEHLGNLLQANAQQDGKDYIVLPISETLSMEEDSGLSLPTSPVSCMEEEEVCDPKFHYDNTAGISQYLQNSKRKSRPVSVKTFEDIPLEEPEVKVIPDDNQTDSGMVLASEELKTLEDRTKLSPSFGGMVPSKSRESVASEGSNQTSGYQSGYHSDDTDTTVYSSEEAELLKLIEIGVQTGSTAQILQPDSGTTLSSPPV
Chain of Cyclin-dependent kinase 9 (Homo sapiens) (P50750 whole entry): as the sequence (P50750 whole entry) above

In the case of `CNc1nc(C)c(-c2nc(Nc3cccc(N4CCN5CCC4CC5)c3)ncc2C)s1`, the pKi (CDK9/cyclin T1) was 8.00, the inhibition [1] was “Active” and the pKi (CDK2/Cyclin A2) was 5.90. It also gave a GI50 (HCT-116 [2]) of 1.07 µM, a GI50 (MCF7) of 1.34 µM and a pKi [3] of 5.93. The pKi [4] was 6.26, the inhibition [5] was “Active” and the inhibition [6] was “Active”. The GI50 (MDA-MB-468) was 1.46 µM, the GI50 (A549) was 1.54 µM and the GI50 (HeLa) was 0.8 µM. For the same compound, the GI50 (MIA PaCa-2) was 1.07 µM, the viability at 0.5 µM (A2780 [7]) was 88.3% and the Activity (A2780 [8]) was 3.6%. The Activity (A2780 [9]) was 6.2%, the viability at 1 µM (A2780 [10]) was 74.4% and the Activity (A2780 [11]) was 9.3%. It also gave an Activity (A2780 [12]) of 14.4%, a viability at 5 µM (A2780 [13]) of 22.6% and an Activity (A2780 [14]) of 24.65%. It also gave an Activity (A2780 [15]) of 47.2%, an Activity (A2780 [16]) of 8.3% and an Activity (A2780 [17]) of 8.3%. For the same compound, the Activity (A2780 [18]) was 31.5%, the Activity (A2780 [19]) was 10.8% and the Activity (A2780 [20]) was 23.5%. The Activity (A2780 [21]) was “Dose-Dependent Effect”, the inhibition [22] was “Dose-Dependent Effect” and the Activity (A2780 [23]) was “Active”. The Activity (HCT-116 [24]) was “Dose-Dependent Effect”.
